From ChEMBL document CHEMBL1147446, “Antagonists of human CCR5 receptor containing 4-(pyrazolyl)piperidine side chains. Part 3: SAR studies on the benzylpyrazole segment” (Bioorg Med Chem Lett, 2004)

What was measured:
[1] = molecular target: C-C chemokine receptor type 5 (Homo sapiens, UniProt P51681); assay: Inhibitory concentration for displacement of [125I]-MIP-1 alpha from recombinant human CC chemokine receptor 5 (CCR5) expressed in CHO cell; format: cell-based
Outline: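 Competitive binding to CCR5 on CHO cell membranes, read as displacement of [125I]-labeled MIP-1α. IC50 values are means of triplicate determinations. Standard errors were normally <15% within an assay. Assay-to-assay variation was within ±2-fold, judged from a standard compound.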

HeLa [2] = assay: Antiviral activities in a cell culture HIV-1 infectivity inhibition assay using HeLa cells; format: functional; conditions: Homo sapiens
in vivo [3] = conditions: rat
in vivo [4] = conditions: rat; remark: listed apart in the source
HeLa [5] = assay: Antiviral activities in a cell culture HIV-1 infectivity inhibition assay using HeLa cells plus 50% normal human serum; format: functional
in vivo [6] = conditions: rat, plasma

Sequence of C-C chemokine receptor type 5 (P51681 whole entry): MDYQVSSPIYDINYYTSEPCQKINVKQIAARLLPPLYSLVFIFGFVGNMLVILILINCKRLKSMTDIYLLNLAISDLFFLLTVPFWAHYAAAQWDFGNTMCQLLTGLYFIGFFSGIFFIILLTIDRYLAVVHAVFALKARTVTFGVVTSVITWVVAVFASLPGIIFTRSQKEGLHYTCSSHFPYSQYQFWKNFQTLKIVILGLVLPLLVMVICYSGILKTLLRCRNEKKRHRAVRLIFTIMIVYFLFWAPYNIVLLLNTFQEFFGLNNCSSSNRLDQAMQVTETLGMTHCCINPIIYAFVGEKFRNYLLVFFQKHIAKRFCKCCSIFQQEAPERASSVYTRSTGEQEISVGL

Row | SMILES | IC50 [1] | IC90 (HeLa [2]) | half-life (in vivo [3]) | bioavailability (in vivo [4]) | IC90 (HeLa [5]) | clearance (in vivo [6])
1 | CC[C@@H](C)[C@H](C(=O)O)N1C[C@H](CN2CCC(c3cc(Cc4ccc(C#N)cc4)nn3CC)CC2)[C@@H](c2cccc(F)c2)C1 | 1.3 nM | 0.4 nM | 44.4 min | 3.1% | 33 nM | 9.8 mL/min/kg
2 | CCn1nc(Cc2ccc(OC(C)C)cc2)cc1C1CCN(C[C@H]2CN([C@@H](C(=O)O)C(C)(C)C)C[C@@H]2c2cccc(F)c2)CC1 | 0.7 nM | < 0.14 nM | 84 min | 49% | 11 nM | 0.98 mL/min/kg
3 | CCn1nc(Cc2cccc(F)c2)cc1C1CCN(C[C@H]2CN([C@@H](C(=O)O)C(C)C)C[C@@H]2c2cccc(F)c2)CC1 | 1.3 nM | 11 nM | 48 min | 40% | 300 nM | 3.9 mL/min/kg
4 | CCn1nc(Cc2ccc(OC(C)(C)C)cc2)cc1C1CCN(C[C@H]2CN([C@@H](C(=O)O)C3CCCCC3)C[C@@H]2c2cccc(F)c2)CC1 | 0.5 nM | < 0.14 nM | 60 min | 19% | 11 nM | 27 mL/min/kg
5 | CCn1nc(Cc2cccc(OC)c2)cc1C1CCN(C[C@H]2CN([C@@H](C(=O)O)C(C)(C)C)C[C@@H]2c2cccc(F)c2)CC1 | 0.7 nM | < 0.14 nM | – | – | 33 nM | –
6 | CCCCOc1ccc(Cc2cc(C3CCN(C[C@H]4CN([C@@H](C(=O)O)C(C)(C)C)C[C@@H]4c4cccc(F)c4)CC3)n(CC)n2)cc1 | 0.8 nM | 1.2 nM | – | – | 33 nM | –
7 | CCn1nc(Cc2ccc(O)cc2)cc1C1CCN(C[C@H]2CN([C@@H](C(=O)O)C(C)(C)C)C[C@@H]2c2cccc(F)c2)CC1 | 1.1 nM | 0.4 nM | – | – | 11 nM | –
8 | CC[C@H](C)[C@H](C(=O)O)N1C[C@H](CN2CCC(c3cc(Cc4cccc(OC)c4)nn3CC)CC2)[C@@H](c2cccc(F)c2)C1 | 1.2 nM | < 0.14 nM | – | – | 100 nM | –
9 | CCn1nc(Cc2ccc(C#N)cc2)cc1C1CCN(C[C@H]2CN([C@@H](C(=O)O)C(C)C)C[C@@H]2c2cccc(F)c2)CC1 | 3.1 nM | 1.2 nM | – | – | 100 nM | –
10 | CCn1nc(Cc2cccnc2)cc1C1CCN(C[C@H]2CN([C@@H](C(=O)O)C(C)C)C[C@@H]2c2cccc(F)c2)CC1 | 13.1 nM | 11 nM | – | – | 300 nM | –
11 | CCOc1ccc(Cc2cc(C3CCN(C[C@H]4CN([C@@H](C(=O)O)C5CCCCC5)C[C@@H]4c4cccc(F)c4)CC3)n(CC)n2)cc1 | 1 nM | < 0.14 nM | – | – | 33 nM | –
12 | CCCCOc1ccc(Cc2cc(C3CCN(C[C@H]4CN([C@@H](C(=O)O)[C@H](C)CC)C[C@@H]4c4cccc(F)c4)CC3)n(CC)n2)cc1 | 0.8 nM | 3.7 nM | – | – | 100 nM | –
13 | CCn1nc(Cc2cc(C(F)(F)F)cc(C(F)(F)F)c2)cc1C1CCN(C[C@H]2CN([C@@H](C(=O)O)C(C)(C)C)C[C@@H]2c2cccc(F)c2)CC1 | 2.3 nM | 11 nM | – | – | > 300 nM | –
14 | CCn1nc(Cc2cc(F)cc(F)c2)cc1C1CCN(C[C@H]2CN([C@@H](C(=O)O)C3CCCCC3)C[C@@H]2c2cccc(F)c2)CC1 | 0.9 nM | < 0.14 nM | – | – | 11 nM | –
15 | CC[C@H](C)[C@H](C(=O)O)N1C[C@H](CN2CCC(c3cc(Cc4ccc(S(=O)(=O)c5ccccc5)cc4)nn3CC)CC2)[C@@H](c2cccc(F)c2)C1 | 0.6 nM | < 0.14 nM | – | – | 11 nM | –
16 | CC[C@@H](C)[C@H](C(=O)O)N1C[C@H](CN2CCC(c3cc(Cc4ccc(OC(F)(F)F)cc4)nn3CC)CC2)[C@@H](c2cccc(F)c2)C1 | 0.6 nM | 1.2 nM | – | – | 100 nM | –
17 | CCn1nc(Cc2ccc3ccccc3c2)cc1C1CCN(C[C@H]2CN([C@@H](C(=O)O)C(C)(C)C)C[C@@H]2c2cccc(F)c2)CC1 | 0.2 nM | < 0.14 nM | – | – | 100 nM | –
18 | CCn1nc(Cc2ccc(OC(F)(F)F)cc2)cc1C1CCN(C[C@H]2CN([C@@H](C(=O)O)C(C)(C)C)C[C@@H]2c2cccc(F)c2)CC1 | 0.6 nM | 1.2 nM | – | – | 100 nM | –
19 | CCn1nc(Cc2ccc(OC3CC3)cc2)cc1C1CCN(C[C@H]2CN([C@@H](C(=O)O)C(C)(C)C)C[C@@H]2c2cccc(F)c2)CC1 | 0.4 nM | < 0.14 nM | – | – | 33 nM | –
20 | CC[C@H](C)[C@H](C(=O)O)N1C[C@H](CN2CCC(c3cc(Cc4ccc(Oc5ccccc5)cc4)nn3CC)CC2)[C@@H](c2cccc(F)c2)C1 | 0.4 nM | 1.2 nM | – | – | 100 nM | –
21 | CC[C@@H](C)[C@H](C(=O)O)N1C[C@H](CN2CCC(c3cc(Cc4ccc(C(F)(F)F)cc4)nn3CC)CC2)[C@@H](c2cccc(F)c2)C1 | 0.5 nM | 0.4 nM | – | – | 100 nM | –
22 | CC[C@H](C)[C@H](C(=O)O)N1C[C@H](CN2CCC(c3cc(Cc4ccc(O)cc4)nn3CC)CC2)[C@@H](c2cccc(F)c2)C1 | 1.4 nM | 0.4 nM | – | – | 11 nM | –
23 | CC[C@@H](C)[C@H](C(=O)O)N1C[C@H](CN2CCC(c3cc(Cc4ccc(OCc5ccccc5)cc4)nn3CC)CC2)[C@@H](c2cccc(F)c2)C1 | 0.5 nM | 3.7 nM | – | – | 100 nM | –

Row | SMILES | IC50 [1] | IC90 (HeLa [2]) | half-life (in vivo [3]) | bioavailability (in vivo [4]) | IC90 (HeLa [5]) | clearance (in vivo [6])
24 | CC[C@@H](C)[C@H](C(=O)O)N1C[C@H](CN2CCC(c3cc(Cc4ccc(S(=O)(=O)c5ccccc5)cc4)nn3CC)CC2)[C@@H](c2cccc(F)c2)C1 | 1.1 nM | 0.4 nM | – | – | 33 nM | –
25 | CCn1nc(Cc2ccc(F)c(F)c2)cc1C1CCN(C[C@H]2CN([C@@H](C(=O)O)C(C)C)C[C@@H]2c2cccc(F)c2)CC1 | 1.1 nM | 3.7 nM | – | – | 300 nM | –
26 | CCn1nc(Cc2cccnc2)cc1C1CCN(C[C@H]2CN([C@@H](C(=O)O)C3CCCCC3)C[C@@H]2c2cccc(F)c2)CC1 | 3.9 nM | 0.4 nM | – | – | 33 nM | –
27 | CCOc1cccc(Cc2cc(C3CCN(C[C@H]4CN([C@@H](C(=O)O)[C@@H](C)CC)C[C@@H]4c4cccc(F)c4)CC3)n(CC)n2)c1 | 0.9 nM | < 0.14 nM | – | – | 100 nM | –
28 | CC[C@@H](C)[C@H](C(=O)O)N1C[C@H](CN2CCC(c3cc(Cc4ccc(-c5ccccc5)cc4)nn3CC)CC2)[C@@H](c2cccc(F)c2)C1 | 0.5 nM | 1.2 nM | – | – | 300 nM | –
29 | CCn1nc(Cc2ccc(OC(F)F)cc2)cc1C1CCN(C[C@H]2CN([C@@H](C(=O)O)C(C)(C)C)C[C@@H]2c2cccc(F)c2)CC1 | 0.5 nM | < 0.14 nM | – | – | 11 nM | –
30 | CC[C@H](C)[C@H](C(=O)O)N1C[C@H](CN2CCC(c3cc(Cc4ccc(OC)c(C#N)c4)nn3CC)CC2)[C@@H](c2cccc(F)c2)C1 | 0.5 nM | < 0.14 nM | – | – | 33 nM | –
31 | CC[C@@H](C)[C@H](C(=O)O)N1C[C@H](CN2CCC(c3cc(Cc4ccccc4)nn3CC)CC2)[C@@H](c2cccc(F)c2)C1 | 0.9 nM | 0.4 nM | – | – | 300 nM | –
32 | CCn1nc(Cc2ccc(C(F)(F)F)cc2)cc1C1CCN(C[C@H]2CN([C@@H](C(=O)O)C3CCCCC3)C[C@@H]2c2cccc(F)c2)CC1 | 1.5 nM | 0.4 nM | – | – | 33 nM | –
33 | CC[C@H](C)[C@H](C(=O)O)N1C[C@H](CN2CCC(c3cc(Cc4ccc(OC(F)F)cc4)nn3CC)CC2)[C@@H](c2cccc(F)c2)C1 | 0.3 nM | < 0.14 nM | – | – | 11 nM | –
34 | CCOc1cccc(Cc2cc(C3CCN(C[C@H]4CN([C@@H](C(=O)O)C(C)(C)C)C[C@@H]4c4cccc(F)c4)CC3)n(CC)n2)c1 | 0.4 nM | < 0.14 nM | – | – | 100 nM | –
35 | CCn1nc(Cc2ccc(OC)c(C#N)c2)cc1C1CCN(C[C@H]2CN([C@@H](C(=O)O)C(C)(C)C)C[C@@H]2c2cccc(F)c2)CC1 | 0.9 nM | < 0.14 nM | – | – | 33 nM | –
36 | CCn1nc(CC2CCCCC2)cc1C1CCN(C[C@H]2CN([C@@H](C(=O)O)C(C)C)C[C@@H]2c2cccc(F)c2)CC1 | 2.3 nM | 33 nM | – | – | > 300 nM | –
37 | CCn1nc(Cc2ccc(OC3CC3)cc2)cc1C1CCN(C[C@H]2CN([C@@H](C(=O)O)C3CCCCC3)C[C@@H]2c2cccc(F)c2)CC1 | 0.2 nM | < 0.14 nM | – | – | 33 nM | –
38 | CC[C@H](C)[C@H](C(=O)O)N1C[C@H](CN2CCC(c3cc(Cc4ccc(C(F)(F)F)cc4)nn3CC)CC2)[C@@H](c2cccc(F)c2)C1 | 0.5 nM | < 0.14 nM | – | – | 33 nM | –
39 | CCn1nc(Cc2ccc(OC)cc2)cc1C1CCN(C[C@H]2CN([C@@H](C(=O)O)C3CCCCC3)C[C@@H]2c2cccc(F)c2)CC1 | 1.1 nM | < 0.14 nM | – | – | 33 nM | –
40 | CCCCOc1ccc(Cc2cc(C3CCN(C[C@H]4CN([C@@H](C(=O)O)C(C)C)C[C@@H]4c4cccc(F)c4)CC3)n(CC)n2)cc1 | 0.5 nM | 11 nM | – | – | 300 nM | –
41 | CC[C@H](C)[C@H](C(=O)O)N1C[C@H](CN2CCC(c3cc(Cc4cccc(C#N)c4)nn3CC)CC2)[C@@H](c2cccc(F)c2)C1 | 0.9 nM | < 0.14 nM | – | – | 11 nM | –
42 | CC[C@@H](C)[C@H](C(=O)O)N1C[C@H](CN2CCC(c3cc(Cc4ccc(Oc5ccccc5)cc4)nn3CC)CC2)[C@@H](c2cccc(F)c2)C1 | 0.5 nM | 3.7 nM | – | – | 300 nM | –
43 | CC[C@H](C)[C@H](C(=O)O)N1C[C@H](CN2CCC(c3cc(Cc4ccc5c(c4)OCO5)nn3CC)CC2)[C@@H](c2cccc(F)c2)C1 | 0.5 nM | < 0.14 nM | – | – | 100 nM | –
44 | CC[C@H](C)[C@H](C(=O)O)N1C[C@H](CN2CCC(c3cc(Cc4ccc(OCC(F)(F)F)cc4)nn3CC)CC2)[C@@H](c2cccc(F)c2)C1 | 0.6 nM | 0.4 nM | – | – | 33 nM | –
45 | CC[C@@H](C)[C@H](C(=O)O)N1C[C@H](CN2CCC(c3cc(Cc4cccc5ccccc45)nn3CC)CC2)[C@@H](c2cccc(F)c2)C1 | 0.2 nM | < 0.14 nM | – | – | 33 nM | –
